MrgX1 ag: activates human MrgX1 receptor signaling; MrgX1-HEK293 cells, Fluo-4 calcium fluorescence, agonist mode; stronger effect = higher value; B-score at 10 µM; 0.44% of 310,000 active;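 active = calcium response B-score plate-corrected fluorescence ratio at least 3 library SD, with starting fluorescence B-score inside 5 SD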
Target sequence (Q96LB2 whole entry, looked up): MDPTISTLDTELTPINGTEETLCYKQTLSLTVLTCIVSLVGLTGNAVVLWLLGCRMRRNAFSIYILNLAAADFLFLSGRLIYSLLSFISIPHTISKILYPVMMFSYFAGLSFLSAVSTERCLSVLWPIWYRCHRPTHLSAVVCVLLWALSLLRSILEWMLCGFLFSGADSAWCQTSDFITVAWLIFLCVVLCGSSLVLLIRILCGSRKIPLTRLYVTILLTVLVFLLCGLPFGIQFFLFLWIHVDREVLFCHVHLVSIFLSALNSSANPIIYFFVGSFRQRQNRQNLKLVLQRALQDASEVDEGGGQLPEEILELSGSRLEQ
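System: HEK293 cells stably expressing human MrgX1 receptor; Dosing: test compound in the initial addition of three; Schedule: overnight plating, then 30 min 37 °C plus 30 min room-temperature dye loading; Detection: kinetic calcium dye fluorescence, Fluo-4 NW; Controls: per-plate positive and negative controls for Z′ factor.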
MrgX1 antag: antagonists of human MrgX1 receptor | MRGX1-HEK293 calcium flux, Fluo-4, BAM8-22 antagonism; stronger effect = lower value | 1.3% of 310,000 active | Q96LB2 | AID 588676 | B-score at 10 µM;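 active = calcium-response B-score plate-corrected more than 3 library SD below zero, starting fluorescence within 5 deviations, no agonist response on first addition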;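 also: peak minus trough fluorescence over baseline after final BAM8-22 challenge near maximal dose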
MrgX1 PAM: human MrgX1 positive allosteric modulation, primary screen | Q96LB2 | B-score at 10 µM | MrgX1-HEK293, Fluo-4 calcium flux, FDSS; stronger effect = higher value | 0.63% of 310,000 active;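 active = plate-corrected calcium response at least 3 library SD above typical, normal starting fluorescence, not activating the receptor alone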;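 also: compound read alongside a low EC10 to EC30 dose of BAM8-22 agonist; peak minus trough fluorescence over baseline measured at the second addition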
RGS4 inh: inhibitors of human RGS4; HEK293 M3R/RGS4 inducible, Fluo-4 calcium flux; stronger effect = higher value; triggered by carbachol at its EC20; AID 463165; 0.45% of 310,000 active; B-score at 10 µM; P49798;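 active = B-score, a plate-corrected calcium signal, over three deviations above library mean, with baseline fluorescence within five deviations of library mean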;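 also: RGS4 expression induced by doxycycline in cells with stable M3 receptor; B-score is computed from the integrated fluorescence ratio over baseline after carbachol; higher B-score means a larger calcium signal and so more RGS4 inhibition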
Target sequence (P49798 whole entry, looked up): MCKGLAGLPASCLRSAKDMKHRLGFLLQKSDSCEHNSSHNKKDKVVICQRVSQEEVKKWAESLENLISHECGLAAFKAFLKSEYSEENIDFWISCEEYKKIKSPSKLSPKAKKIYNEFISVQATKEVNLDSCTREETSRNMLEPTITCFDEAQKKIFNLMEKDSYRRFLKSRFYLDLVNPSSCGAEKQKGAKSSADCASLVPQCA
RGS4 pot: RGS4 potentiation or activation. HEK293 M3R/inducible RGS4, carbachol calcium flux Fluo4; stronger effect = lower value. B-score at 10 µM. 0.92% of 310,000 active;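 active = B-score of the integrated calcium signal more than 4 SD below the library mean, with starting fluorescence not abnormally high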;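 also: negative B-score means reduced calcium response which marks RGS4 activation or potentiation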
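System: HEK293 FlpIn-TREx cells, stable M3R, doxycycline-inducible RGS4. Timing: overnight RGS4 induction, 30 min dye load 37 °C, 20 min compound RT. Also added: carbachol, ECmax concentration. Measured by: Fluo4 fluorescence kinetic imaging of calcium. Evaluation: integrated calcium ratio converted to B score.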
MrgX1 ag confirm: human MrgX1 agonism, re-confirmation screen; shares compounds with MrgX1 ag; MrgX1-HEK293, Fluo-4 calcium fluorescence, FDSS; activation, % at 10 µM; 78% of 600 active; AID 602412;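 active = calcium signal rise, corrected for plate position, at least 3 library SD high, with starting brightness within 5 such deviations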
HEK293 Ca flux: activity in parental HEK293 cells lacking MrgX1; Fluo-4 calcium fluorescence, FDSS; shares compounds with MrgX1 antag; fluorescence ratio F(max-min)/F0 at 10 µM; 2% of 4,000 active;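 active = duplicate-averaged calcium fluorescence ratio at least three times the standard deviation of buffer wells, a nonspecific response in parental cells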
HEK293 Ca counter: counter-screen for MrgX1 allosteric activators: effect in parental HEK293 cells; shares compounds with MrgX1 antag; parental HEK293 calcium flux, Fluo-4 fluorescence ratio; stronger effect = higher value; fluorescence ratio F(max-min)/F0 at 10 µM; 0.4% of 4,000 active;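 active = calcium fluorescence ratio, averaged over duplicates, at least 3 SD of the buffer-well ratio, meaning a nonspecific response in receptor-free cells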;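 also: untransfected parental HEK293 lacking MrgX1 used as counterscreen for MrgX1 allosteric activators; fluorescence change taken during the second addition on a kinetic imager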
HEK293 Ca cntr2: MrgX1 activator counter-screen hit in parental HEK293 cells | 8.7% of 4,000 active | Fluo-4 calcium fluorescence (FDSS); stronger effect = higher value | fluorescence ratio F(max-min)/F0 at 10 µM | shares compounds with MrgX1 antag | AID 624115;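 active = calcium fluorescence ratio at least three times the spread of buffer wells, meaning a non-specific response in parental cells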
* marks the source's active call; other numbers are inactive results. This is a sample that favours compounds with a hit; in the whole collection about 3.5% have one here.

Results for COc1cc(NC(=O)c2oc3ccccc3c2C)ccc1NC(=O)c1ccco1 ?
MrgX1 ag: inactive; MrgX1 antag: inactive; MrgX1 PAM: inactive; RGS4 inh: inactive; RGS4 pot: inactive

How did CCCOc1ccc(C(=O)NNC(=S)NC(=O)c2ccco2)cc1 do in these assays?
MrgX1 ag: 146*; MrgX1 antag: inactive; MrgX1 PAM: inactive; RGS4 inh: inactive; RGS4 pot: inactive; MrgX1 ag confirm: 661%*; HEK293 Ca flux: inactive; HEK293 Ca counter: inactive; HEK293 Ca cntr2: 127*

What do the screens show for `C=C(C)COc1ccc(-c2ncncc2-c2ccccc2)c(O)c1`?
MrgX1 ag: inactive; MrgX1 antag: inactive; MrgX1 PAM: inactive; RGS4 inh: inactive; RGS4 pot: inactive

What do the screens show for `CC(OC(=O)c1cc2sccc2n1C)C(=O)NCc1ccco1` (stereo not drawn)?
MrgX1 ag: inactive; MrgX1 antag: inactive; MrgX1 PAM: inactive; RGS4 inh: inactive; RGS4 pot: inactive

How did O=C(NC1(C(F)(F)F)N=C(c2ccccc2)NC1=O)c1ccccc1 (stereo not drawn) do in these assays?
MrgX1 ag: inactive; MrgX1 antag: inactive; MrgX1 PAM: inactive; RGS4 inh: inactive; RGS4 pot: inactive

What do the screens show for `Cc1cc(N2CCCCC2)nc(NCc2ccccc2)n1`?
MrgX1 ag: 83*; MrgX1 antag: inactive; MrgX1 PAM: inactive; RGS4 inh: inactive; RGS4 pot: inactive; MrgX1 ag confirm: 340%*; HEK293 Ca flux: inactive; HEK293 Ca counter: inactive; HEK293 Ca cntr2: inactive

How did NCCC(=O)N1c2ccccc2Sc2ccc(Cl)cc21 do in these assays?
MrgX1 ag: 79*; MrgX1 antag: inactive; MrgX1 PAM: inactive; RGS4 inh: inactive; RGS4 pot: inactive; MrgX1 ag confirm: 244%*; HEK293 Ca flux: inactive; HEK293 Ca counter: inactive; HEK293 Ca cntr2: inactive

What do the screens show for `O=C(NNC(=S)Nc1ccc(F)cc1F)c1ccco1`?
MrgX1 ag: inactive; MrgX1 antag: inactive; MrgX1 PAM: inactive; RGS4 inh: inactive; RGS4 pot: inactive

How did NC(=NCc1ccccc1)c1cccc([N+](=O)[O-])c1 do in these assays?
MrgX1 ag: inactive; MrgX1 antag: inactive; MrgX1 PAM: inactive; RGS4 inh: inactive; RGS4 pot: inactive

How did COCC(=O)c1[nH]c2ccccc2c1C do in these assays?
MrgX1 ag: 41*; MrgX1 antag: inactive; MrgX1 PAM: inactive; RGS4 inh: inactive; RGS4 pot: inactive; MrgX1 ag confirm: 196%*; HEK293 Ca flux: inactive; HEK293 Ca counter: inactive; HEK293 Ca cntr2: inactive

What do the screens show for `COC(=O)c1cccc(-c2ccc(C(c3c(C)[nH][nH]c3=O)c3c(C)[nH][nH]c3=O)o2)c1`?
MrgX1 ag: 43*; MrgX1 antag: inactive; MrgX1 PAM: inactive; RGS4 inh: inactive; RGS4 pot: inactive; MrgX1 ag confirm: 192%*; HEK293 Ca flux: inactive; HEK293 Ca counter: inactive; HEK293 Ca cntr2: 46*

Results for CNC(=S)N(CCO)Cc1cc2cc3c(cc2[nH]c1=O)OCCO3 ?
MrgX1 ag: inactive; MrgX1 antag: inactive; MrgX1 PAM: inactive; RGS4 inh: inactive; RGS4 pot: inactive

Results for O=C(O)c1ccccc1C(=O)Nc1cccc([N+](=O)[O-])c1 ?
MrgX1 ag: inactive; MrgX1 antag: inactive; MrgX1 PAM: inactive; RGS4 inh: inactive; RGS4 pot: inactive

What do the screens show for `C#CCOCCOCCOCCNc1nc(N2CCN(C(=O)CCCCCCCCCCNC(=O)[C@H]([C@@H](C)CC)n3cc(CCCCN=C(N)N)nn3)CC2)nc(N2CCN(C(=O)CCCCCCCCCCNC(=O)[C@@H]([C@H](C)O)n3cc(C)nn3)CC2)n1`?
MrgX1 ag: inactive; MrgX1 antag: inactive; MrgX1 PAM: inactive

Results for O=C1S/C(=C\c2ccc(N3CCOCC3)o2)C(=O)N1Cc1ccc(F)cc1 ?
MrgX1 ag: inactive; MrgX1 antag: inactive; MrgX1 PAM: inactive

What do the screens show for `CCCCc1cc(=O)oc2cc(C)cc(O)c12`?
MrgX1 ag: inactive; MrgX1 antag: inactive; MrgX1 PAM: inactive; RGS4 inh: inactive; RGS4 pot: inactive

What do the screens show for `CSCCC(NC(=O)c1ccco1)C(=O)OC(C)C(=O)NC(=O)NC1CCCCC1` (stereo not drawn)?
MrgX1 ag: 92*; MrgX1 antag: inactive; MrgX1 PAM: inactive; RGS4 inh: inactive; RGS4 pot: inactive; MrgX1 ag confirm: 397%*; HEK293 Ca flux: inactive; HEK293 Ca counter: inactive; HEK293 Ca cntr2: 86*

Results for CC1=Nc2ccc(C)c3nc(C)cc(c23)N1c1ccc(C)cc1 ?
MrgX1 ag: 38*; MrgX1 antag: inactive; MrgX1 PAM: inactive; RGS4 inh: inactive; RGS4 pot: inactive; MrgX1 ag confirm: 191%*; HEK293 Ca flux: inactive; HEK293 Ca counter: inactive; HEK293 Ca cntr2: inactive

How did Cc1sc(NC(=O)C2CCCCC2C(=O)O)c(C(N)=O)c1-c1ccc(C(C)(C)C)cc1 (stereo not drawn) do in these assays?
MrgX1 ag: 95*; MrgX1 antag: inactive; MrgX1 PAM: inactive; RGS4 inh: inactive; RGS4 pot: inactive; MrgX1 ag confirm: 299%*; HEK293 Ca flux: inactive; HEK293 Ca counter: inactive; HEK293 Ca cntr2: 68*

Results for CC(C)Nc1nc2nonc2nc1Nc1ccccc1 ?
MrgX1 ag: 29*; MrgX1 antag: inactive; MrgX1 PAM: inactive; RGS4 inh: inactive; RGS4 pot: inactive; MrgX1 ag confirm: 175%*; HEK293 Ca flux: inactive; HEK293 Ca counter: inactive; HEK293 Ca cntr2: inactive

How did COc1cc(OC)c2cc(C(=O)N[C@@H](Cc3ccccc3)C(=O)O)n(C)c2c1 do in these assays?
MrgX1 ag: inactive; MrgX1 antag: inactive; MrgX1 PAM: inactive; RGS4 inh: inactive; RGS4 pot: inactive

How did Cc1ccc(CNC(=O)c2ccc(Cl)c(S(N)(=O)=O)c2)n1C do in these assays?
MrgX1 ag: 71*; MrgX1 antag: inactive; MrgX1 PAM: inactive; RGS4 inh: inactive; RGS4 pot: inactive; MrgX1 ag confirm: 283%*; HEK293 Ca flux: inactive; HEK293 Ca counter: inactive; HEK293 Ca cntr2: inactive

How did O=C(Cn1nc(Cl)nc1Cl)c1ccc2c(c1)OCCO2 do in these assays?
MrgX1 ag: 53*; MrgX1 antag: inactive; MrgX1 PAM: inactive; RGS4 inh: inactive; RGS4 pot: inactive; MrgX1 ag confirm: 194%*; HEK293 Ca flux: inactive; HEK293 Ca counter: inactive; HEK293 Ca cntr2: inactive
